Reference: ChEMBL document CHEMBL4411311, “Exploration of novel macrocyclic dipeptide N-benzyl amides as proteasome inhibitors” (Eur J Med Chem, 2019)

Tests used:
[1] = Inhibition of human peripheral blood derived 20s immunoproteasome beta2 trypsin-like activity using […] as substrate preincubated for 15 mins followed by substrate addition and measured after 60 mins by fluorescence assay
[2] = target: T1, Proteasome Macropain subunit MB1 (Homo sapiens, UniProt P28074); test: Inhibition of human hepatic cell derived 20s constitutive proteasome beta5 chymotrypsin-like activity using Suc-WLA-AMC as substrate preincubated for 15 mins followed by substrate addition and measured after 60 mins by fluorescence assay
T1 sequence (P28074 whole entry): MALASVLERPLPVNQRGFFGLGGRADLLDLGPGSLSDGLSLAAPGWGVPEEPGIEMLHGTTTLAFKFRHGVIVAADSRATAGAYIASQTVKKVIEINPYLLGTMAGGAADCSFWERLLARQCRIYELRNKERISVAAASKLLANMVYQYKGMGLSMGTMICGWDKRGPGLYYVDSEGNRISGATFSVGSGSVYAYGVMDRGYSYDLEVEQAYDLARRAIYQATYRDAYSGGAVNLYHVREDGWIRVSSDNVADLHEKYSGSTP

RPMI-8226 = test: Antiproliferative activity against human RPMI8226 cells after 72 hrs by MTS assay; type: functional, cell-based; conditions: RPMI-8226, 72 h
Summary of the method: (§1)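 Cells kept at 37 °C in humidified 5% CO₂. RPMI 8226 and MM.1S were grown in RPMI-1640 with 10% FBS plus penicillin/streptomycin. Seeding per well was 5 × 10³ (RPMI 8226), 3 × 10⁴ (MM.1S) or 8 × 10³ (MV-4-11). Cells were treated with DMSO vehicle or graded concentrations, then given MTS/PMS for 2-4 h at 37 °C. OD read at 490 nm minus 690 nm background. Growth inhibition = (A_control − A_sample)/A_control; IC50 from variable-slope sigmoidal nonlinear fit.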

MM1.S = test: Antiproliferative activity against human MM1S cells after 72 hrs by MTS assay; type: functional, cell-based; summary of the method: as §1
MV4-11 = test: Antiproliferative activity against human MV4-11 cells after 72 hrs by MTS assay; type: functional, cell-based; conditions: MV4-11, 72 h; summary of the method: as §1
[3] = target: T2, Proteasome Macropain subunit MB1 (Homo sapiens) (UniProt P28074); test: Inhibition of human hepatic cell derived 20s constitutive proteasome beta5 chymotrypsin-like activity at 10 uM using Suc-WLA-AMC as substrate preincubated for 15 mins followed by substrate addition and measured after 60 mins by fluorescence assay relative to control
T2 sequence (whole entry): T1 sequence (P28074 whole entry)

[4] = target: T3, Proteasome subunit beta type-9 (Homo sapiens, UniProt P28065); test: Inhibition of human peripheral blood derived 20s immunoproteasome beta1 caspase-like activity using Suc-PAL-AMC as substrate preincubated for 15 mins followed by substrate addition and measured after 60 mins by fluorescence assay
T3 sequence (P28065 whole entry): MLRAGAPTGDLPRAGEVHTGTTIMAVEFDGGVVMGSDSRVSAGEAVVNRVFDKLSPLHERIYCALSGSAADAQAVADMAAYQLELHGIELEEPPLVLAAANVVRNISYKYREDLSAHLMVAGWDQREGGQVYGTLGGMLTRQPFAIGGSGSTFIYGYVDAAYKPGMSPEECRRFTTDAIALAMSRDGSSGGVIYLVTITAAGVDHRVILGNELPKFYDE

[5] = target: T4, Proteasome subunit beta type-8 (Homo sapiens, UniProt P28062); test: Inhibition of human peripheral blood derived 20s immunoproteasome beta5 chymotrypsin-like activity using […] as substrate preincubated for 15 mins followed by substrate addition and measured after 60 mins by fluorescence assay
T4 sequence (P28062 whole entry): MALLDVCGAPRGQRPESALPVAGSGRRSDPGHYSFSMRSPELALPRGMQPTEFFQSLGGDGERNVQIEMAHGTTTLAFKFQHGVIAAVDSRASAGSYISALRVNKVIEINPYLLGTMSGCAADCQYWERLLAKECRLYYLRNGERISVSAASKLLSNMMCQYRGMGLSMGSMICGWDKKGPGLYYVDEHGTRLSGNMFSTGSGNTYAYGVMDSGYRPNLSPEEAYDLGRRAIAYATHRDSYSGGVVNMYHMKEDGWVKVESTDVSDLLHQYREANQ

[6] = Stability in human liver microsomes assessed as parent compound remaining at 1 uM measured after 30 mins by LC-MS/MS analysis; type: ADME, Microsome; conditions: read-out: Stability
Summary of the method: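 Test compound at […] incubated with human liver microsomes (1.0 mg/mL protein) in 0.1 M PBS pH 7.4 with 1 mM NADPH. Microsomes preincubated 5 min at 37 °C; reaction started by compound addition and sampled at 0, 10, 20 and 30 min. Stopped with ice-cold methanol containing internal standard, then centrifuged at 15000g for 10 min. Supernatant analysed by LC-MS; % remaining = analyte/IS peak-area ratio relative to 0 min.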

| IC50 [1] [nM] | IC50 [2] [nM] | IC50 (RPMI-8226) [nM] | IC50 (MM1.S) [nM] | IC50 (MV4-11) [nM] | inhibition [3] [%] | IC50 [4] [nM] | IC50 [5] [nM] | remaining at 0.5 h, 1 µM [6] [%] | Structure (SMILES) |
| --- | --- | --- | --- | --- | --- | --- | --- | --- | --- |
| 517 |  |  |  |  |  |  |  |  | CC(C)C[C@H](NC(=O)[C@H](Cc1ccccc1)NC(=O)c1cnccn1)B(O)O [BORTEZOMIB] |
|  | 26 | 59 | 17 | 52 |  |  |  |  | Cc1ccc(CNC(=O)[C@@H]2Cc3cn(c4ccccc34)CCCCCn3ccnc3C(=O)N[C@@H](CC(=O)NCC(C)(C)C)C(=O)N2)cc1 |
|  |  |  |  |  | 36.7 |  |  |  | O=C1N[C@@H](CCc2ccccc2)C(=O)N[C@H](C(=O)NCc2ccccc2Cl)COCCCCCCOc2ccccc21 |
|  |  |  |  |  | 38.4 |  |  |  | Cc1ccc(CNC(=O)[C@@H]2COCCCCCCOc3ccccc3C(=O)N[C@@H](CCc3ccccc3)C(=O)N2)cc1 |
|  | 127 | 301 | 343 | 718 |  |  |  |  | CC(C)(C)CNC(=O)C[C@@H]1NC(=O)c2ccccc2OCCCCCCOC[C@@H](C(=O)NCc2ccccc2Cl)NC1=O |
|  |  |  |  |  | 34 |  |  |  | COC[C@@H]1NC(=O)c2ccccc2OCCCCCCOC[C@@H](C(=O)NCc2ccccc2Cl)NC1=O |
|  |  | 2 | < 1 |  |  |  |  |  | CC(C)C[C@H](NC(=O)[C@H](CCc1ccccc1)NC(=O)CN1CCOCC1)C(=O)N[C@@H](Cc1ccccc1)C(=O)N[C@@H](CC(C)C)C(=O)[C@@]1(C)CO1 [CARFILZOMIB] |
| > 10000 | 29 | 18 | 15 | 21 |  | > 10000 | 35 | ≥ 66 | Cc1ccc(CNC(=O)[C@@H]2COCCCCCCCc3c(cnn3C)C(=O)N[C@@H](CC(=O)NCC(C)(C)C)C(=O)N2)cc1 |
|  | 50 | 27 | 220 | 208 |  |  |  |  | Cc1ccc(CNC(=O)[C@H]2NC(=O)[C@H](CC(=O)NCC(C)(C)C)NC(=O)c3nccn3CCCCCCCO[C@H]2C)cc1 |
|  | 9 | 97 | 64 | 73 |  |  |  | < 5 | CCCCCCOC[C@H](NC(=O)[C@H](CC(=O)NCC(C)(C)C)NC(=O)c1cnn(C)c1CCC)C(=O)NCc1ccc(C)cc1 |
|  | 30 | 58 | 23 | 55 |  |  |  |  | Cc1ccc(CNC(=O)[C@@H]2COCCCCCCOc3c(cnn3C)C(=O)N[C@@H](CC(=O)NCC(C)(C)C)C(=O)N2)cc1 |
| > 10000 | 34 | 15 | 6 | 12 |  | > 10000 | 19 | < 20 | Cc1ccc(CNC(=O)[C@@H]2COCCCCCCCn3ccnc3C(=O)N[C@@H](CC(=O)NCC(C)(C)C)C(=O)N2)cc1 |
|  | 660 |  |  |  |  |  |  |  | CC(C)(C)CNC(=O)C[C@@H]1NC(=O)c2ccccc2OCCCCCCOC[C@@H](C(=O)NCc2ccccc2)NC1=O |
|  | 67 | 175 | 37 | 76 |  |  |  |  | Cc1ccc(CNC(=O)[C@@H]2COCCCCCCOc3ccccc3C(=O)N[C@@H](CC(=O)NCC(C)(C)C)C(=O)N2)cc1 |
